Experimental data: ChEMBL document CHEMBL3232793, “Fused heterocyclic compounds bearing bridgehead nitrogen as potent HIV-1 NNRTIs. Part 1: design, synthesis and biological evaluation of novel 5,7-disubstituted pyrazolo[1,5-a]pyrimidine derivatives” (Bioorg Med Chem, 2014)

Assays:
[1] = tested on: Human immunodeficiency virus 2; test: Antiviral activity against HIV2 ROD infected in human MT4 cells assessed as virus-induced cytopathic effect by MTT assay; format: functional, organism-based; details: Human immunodeficiency virus 2, ISOLATE ROD
Procedure, shortened: (§1)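 MT-4 cells, resuspended at 6 × 10⁵ cells/mL, infected with HIV-1 IIIB or HIV-2 ROD at 100–300 CCID50. Compounds added at assay start as serial five-fold dilutions in triplicate wells. Viability read spectrophotometrically by MTT 5 days after infection.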

[2] = Cytotoxicity against human MT4 cells assessed as cell viability by MTT assay; format: cell-based
Procedure, shortened: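 Mock-infected MT-4 cells at 6 × 10⁵ cells/mL, run in parallel triplicate wells with the infected series. Compounds given as serial five-fold dilutions. MTT viability read spectrophotometrically at day 5.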

[3] = tested on: Human immunodeficiency virus 1; test: Antiviral activity against wild type HIV1 infected in human Hela-JC53 cells assessed as inhibition of viral replication by luciferase reporter gene assay; format: functional, organism-based; details: Human immunodeficiency virus 1, Hela-JC53
[4] = tested on: Human immunodeficiency virus 1; test: Antiviral activity against NNRTI-resistant HIV1 harboring K103N mutant infected in human Hela-JC53 cells assessed as inhibition of viral replication by luciferase reporter gene assay relative wild type HIV1; format: functional
[5] = tested on: Human immunodeficiency virus 1; test: Antiviral activity against NNRTI-resistant HIV1 harboring Y181C mutant infected in human Hela-JC53 cells assessed as inhibition of viral replication by luciferase reporter gene assay relative wild type HIV1; format: functional
[6] = Selectivity index, ratio of compound activity for human HeLa cells to EC50 for wild type HIV1; format: toxicity, cell-based; details: read-out: Selectivity Index
[7] = Selectivity index, ratio of CC50 for human MT4 cells to EC50 for HIV1 3B; format: toxicity, cell-based; details: read-out: Ratio CC50/EC50
Procedure, shortened: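 Selectivity index = CC50 (mock-infected MT-4 cells) / EC50 (IIIB or ROD protection). Both values come from the same 5-day MTT assay run in parallel triplicate wells.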

[8] = tested on: Human immunodeficiency virus 1; test: Antiviral activity against HIV1 3B infected in human MT4 cells assessed as virus-induced cytopathic effect by MTT assay; format: functional, organism-based; details: Human immunodeficiency virus 1, 3B; procedure, shortened: as §1
[9] = biological target: Human immunodeficiency virus type 1 reverse transcriptase (Human immunodeficiency virus 1, UniProt Q72547); test: Inhibition of recombinant HIV1 reverse transcriptase assessed as inhibition of biotin-dUTP incorporation in to poly [A] x oligo[dT]15 by ELISA
Procedure, shortened: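 Colorimetric kit (Roche) ELISA. Homopolymer template/primer bound to the microplate, with biotin-dUTP as the labelled nucleotide and 4 ng recombinant HIV-1 RT per well. Compounds tested at several concentrations.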

| Compound | CC50 [2] [µM] | EC50 [3] [µM] | fold change (FC) [4] | fold change (FC) [5] | selectivity ratio [6] | further results |
| --- | --- | --- | --- | --- | --- | --- |
| Cc1cc(C#N)cc(C)c1Oc1nc(Nc2ccc(C#N)cc2)nc(N)c1Br [ETRAVIRINE] | > 4.6 | – | – | – | – | EC50 [1]: 0.011 µM |
| Cc1cc(C#N)cc(C)c1Oc1nc(Nc2ccc(C#N)cc2)nc2cc[nH]c12 | – | 0.0008 | 3.8 | 3.8 | > 50000 | – |
| Cc1cc(C#N)cc(C)c1Oc1nc(Nc2ccc(C#N)cc2)nc2[nH]ccc12 | – | 0.0009 | 11 | 11 | > 50000 | – |
| CC(C)Nc1cccnc1N1CCN(C(=O)c2cc3cc(NS(C)(=O)=O)ccc3[nH]2)CC1 [DELAVIRDINE] | > 43.8 | – | – | – | – | selectivity ratio [7]: > 277 |
| Cc1ccnc2c1NC(=O)c1cccnc1N2C1CC1 [NEVIRAPINE] | > 15 | – | – | – | – | EC50 [8]: 0.17 µM |
| Cc1cc(C)c(Oc2cc(Nc3ccc(C#N)cc3)nc3ccnn23)c(C)c1 | – | – | – | – | – | IC50 [9]: 2.26 µM |
